Broadly, the IC50 is the concentration that gives 50% inhibition.

One series deals with P. falciparum W2. Particulars: read-out: IC50 against P. falciparum W2; cultured malaria parasites; cited from earlier work.
The test system of the next series is falcipain-2. Particulars: read-out: IC50 against falcipain-2; cited from earlier work.
Another series concerns Trypanosoma brucei. Particulars: cited from earlier work.
The next series in a line: Cytotoxicity assay. In kind it is cell-based. Particulars: human, HeLa cells. In outline:
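HeLa cells grown in DMEM with 5 mM L-glutamine, 10% FBS and penicillin/streptomycin/fungizone, then exposed to the test agent for 24 h in 96-well plates. A resazurin reagent was added and the resorufin formed by surviving cells was read by fluorescence (Ex 560/Em 590). Triplicate wells; emetine as positive control.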

The nature of series [1]: DPPH radical scavenging assay. The settings on record: 37 °C, 30 min, 517 nm, n = 3. In outline: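 Ethanolic DPPH (300 µM before mixing) was combined with test solution (0.5 mg/mL before mixing) and held at 37 °C for 30 min, then read at 517 nm. % radical scavenging was taken relative to a DMSO control. IC50 is the concentration removing 50% of the initial DPPH, fitted by kinetics software. N-acetyl-L-cysteine standard; 3 replicates.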
On the technique in general: The DPPH test is a chemical assay of radical scavenging.

The next series relates to T.b. brucei. Briefly: Trypanosoma brucei assay. In kind it is cell-based. Particulars: 48 h, read-out: Antitrypanosomal IC50. A digest of the protocol: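 In vitro T. b. brucei cultures in 96-well plates were exposed to the test agent for 48 h; the extract was screened at 25 µg/mL unless otherwise stated. Surviving parasites were counted by adding a resazurin reagent and reading resorufin fluorescence (Ex 560/Em 590). Pentamidine reference; triplicate wells; IC50 from dose-response data.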

The test system of another series is HIV-1 IN. The settings on record: by chelating the active site Mg2+ cofactor; cited from earlier work.

As for `COC(=O)c1c(O)ccc(O)c1O` [2,3,6-trihydroxy methyl benzoate], the figures for the IC50 with P. falciparum W2 and with falcipain-2 were 13 ± 1.63 µM and 6.09 ± 0.87 µM, respectively. For the compound epigallocatechin-3-gallate, the “activity against Trypanosoma brucei” value in the series with Trypanosoma brucei was “active against Trypanosoma brucei”.

On to `CC[C@H]1CN2CCc3cc(OC)c(OC)cc3[C@@H]2C[C@@H]1C[C@H]1NCCc2cc(OC)c(OC)cc21` [emetine], for which, in “Cytotoxicity assay”, the half-maximal inhibitory concentration (IC50) at 24 h was found to be 0.045 ± 0.01 µM.

With `O=C(O)c1c(O)ccc(O)c1O` [2,3,6-trihydroxy benzoic acid], the half-inhibitory concentration (IC50) was 16.5 ± 0.47 µM in the series on P. falciparum W2 and 35.4 ± 22.4 µM with falcipain-2. As for `CC(=O)N[C@@H](CS)C(=O)O` [N-acetyl-L-cysteine], the “Antioxidant IC50” value in series [1] was determined as 14.1 ± 0.1 µg/mL. As to `N=C(N)c1ccc(OCCCCCOc2ccc(C(=N)N)cc2)cc1` [pentamidine], in the series with T.b. brucei, the IC50 amounted to 0.000782 ± 6e-06 µM. As for `COC(=O)c1cc(O)c(O)c(O)c1` [methyl gallate, Methyl gallate], in the series on HIV-1 IN, the “HIV-1 IN inhibition” value was “inhibits HIV-1 IN”.

(Values after PMC11303703 (Scientific Reports, 2024).)
